The assay concerns the target Replicase polyprotein 1ab (Severe acute respiratory syndrome coronavirus 2) (UniProt P0DTD1). Briefly: Inhibition of SARS CoV-2 main protease at 50 uM using DABCYL-KTSAVLQSGFRKM-E(EDANS)-NH2 as substrate preincubated for 30 mins followed by substrate addition and measured after 20 mins relative to control. As to conditions: time 50.0 min. Put shortly:
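FRET protease assay in 40 mM PBS, 100 mM NaCl, 1 mM EDTA, 0.1% Triton, pH 7.3. M^pro (0.5 μM) was preincubated with inhibitor 30 min at room temperature, then 20 μM substrate was added. Cleavage fluorescence (ex 360/em 460 nm) was read for 20 min. This covers preliminary screening and IC50; IC50 from Hill1 fit.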

For `O=C(O)c1ccc(-c2ccc(/C=N/NC(=S)Nc3ccc(Cl)cc3)o2)cc1`, the inhibition (as a rule, the relative decrease from the control value, in per cent) amounted to 27.5%.

For `O=C(O)c1cccc(-c2ccc(/C=N/NC(=S)Nc3cccc(C(F)(F)F)c3)o2)c1`, the inhibition amounted to 43%.

Take `O=C(O)c1cccc(-c2ccc(/C=c3/sc4nc5ccccc5n4c3=O)o2)c1`: the inhibition was less than 20%.

On to `Cc1c(NC(=S)NCCCN(C)C)c(=O)n(-c2ccccc2)n1C`, for which the inhibition was less than 20%.

For `Cc1cccc(NC(=O)CN2C(=O)N/C(=C\c3ccc(-c4cccc(C(=O)O)c4)o3)C2=O)c1`, the inhibition worked out at 24.2%.

`Cc1c(N=C(S)Nc2ccccc2)c(=O)n(-c2ccccc2)n1C` came in with an inhibition of less than 20%.

Take `Cc1c(C(=O)N/N=C/c2ccc(-c3ccc(Cl)c(C(=O)O)c3)o2)sc(N)c1C#N`: the inhibition was found to be 35.8%.

In turn, `CSC1=NSC2=NC(=O)/C(=C\c3ccc(-c4cccc(C(=O)O)c4)o3)C(=N)N12` gave an inhibition of less than 20%.

On to `Nc1nonc1-c1nc2ccccc2n1CC(=O)N/N=C/c1ccc(-c2ccc([N+](=O)[O-])cc2)o1`, for which the inhibition amounted to 30.1%.

In turn, `Cc1c(/N=C/c2ccc(-c3cccc([N+](=O)[O-])c3)o2)c(=O)n(-c2ccccc2)n1C` displayed an inhibition of less than 20%.

Turning to `O=C(CSc1nnnn1-c1ccccc1)N/N=C/c1ccc(-c2ccccc2C(=O)O)o1`, the inhibition is 45.3%.

`C=CCNC(=S)N/N=C/c1ccc(-c2ccc([N+](=O)[O-])cc2)o1` returned an inhibition of 51.4%.

The compound `Cc1cccc(C)c1OCC(=O)N/N=C/c1ccc([N+](=O)[O-])o1` displayed an inhibition of less than 20%.

In the case of `Cc1c(NC(=S)N/N=C/C(Cl)=C/c2ccc([N+](=O)[O-])cc2)c(=O)n(-c2ccccc2)n1C`, the inhibition came to 21.2%.

As for `Cc1c(NC(=S)N/N=C/c2ccc(-c3ccc(Br)cc3)o2)c(=O)n(-c2ccccc2)n1C`, the inhibition was determined as 27.7%.

In turn, `CNC(=S)N/N=C/c1ccc(-c2cccc(C(=O)O)c2)o1` registered an inhibition of 22.2%.

In the case of `O=C(O)c1cccc(-c2ccc(/C=N/n3cnc4sc5c(c4c3=O)CCCC5)o2)c1`, the inhibition came out at 30%.

`Cc1cc(-c2ccc(/C=N/NC(=O)Nc3ccccc3)o2)c(C)c([N+](=O)[O-])c1` came in with an inhibition of less than 20%.

With `CC1=NN(c2ccc(C)c(Cl)c2)C(=O)/C1=C\c1ccc(-c2ccc(C(=O)O)cc2)o1`, the inhibition is less than 20%.

Consider `C=CCNC(=S)N/N=C/c1ccc(-c2cc(C(=O)O)cc(C(=O)O)c2)o1`, for which the inhibition came to 34.2%.

`Cc1ccc(-c2ccc(/C=N/NC(=O)Cn3c4ccccc4c(=O)c4ccccc43)o2)cc1[N+](=O)[O-]` displayed an inhibition of 55.4%.

In the case of `CNC(=S)N/N=C/c1ccc(-c2ccc(C(=O)O)cc2)o1`, the inhibition was found to be 39.5%.

Compound `NC(=S)N/N=C/c1ccc(-c2ccc(C(=O)O)cc2)cc1` displayed an inhibition of 64%.

`CC1=NN(c2cccc(C(=O)O)c2)C(=O)/C1=C\c1ccc(-c2cccc(C(=O)O)c2)o1` displayed an inhibition of 28.5%.

Turning to `O=C(Cn1c2ccccc2c(=O)c2ccccc21)N/N=C/c1ccc(-c2ccccc2)o1`, the inhibition is 21.3%.

The compound `Cc1c(NC(=S)NC(=O)c2ccc(Cl)cc2)c(=O)n(-c2ccccc2)n1C` had an inhibition of less than 20%.

`O=C(O)c1cc(-c2ccc(/C=C3\NC(=O)N(Cc4ccccc4F)C3=O)o2)ccc1Cl` came in with an inhibition of 53.4%.

Consider `Nc1nonc1-c1nc2ccccc2n1CC(=O)N/N=C/c1ccc(-c2cccc(C(F)(F)F)c2)o1`, for which the inhibition is 25.5%.

For `COCc1cc(C)nc(OCC(=O)N/N=C/c2ccc(-c3ccc(C(=O)O)cc3)o2)c1C#N`, the inhibition was determined as 36.2%.

In the case of `O=[N+]([O-])c1ccc(-c2ccc(/C=N/c3cccc(-c4nc5ccccc5o4)c3)o2)cc1`, the inhibition is 21.3%.

As for `C=C(C)CNC(=S)Nc1c(C)n(C)n(-c2ccccc2)c1=O`, the inhibition is less than 20%.

As to `C/C(=N\NC(=S)Nc1c(C)n(C)n(-c2ccccc2)c1=O)c1cccc([N+](=O)[O-])c1`, the inhibition is less than 20%.

`Cc1ccc(C(=O)NC(=S)Nc2c(C)n(C)n(-c3ccccc3)c2=O)cc1` returned an inhibition of less than 20%.

Consider `Nc1nonc1-c1cc2ccccc2n1CC(=O)N/N=C/c1ccc(-c2cccc(C(=O)O)c2)o1`, for which the inhibition was less than 20%.

Turning to `Cc1c(NC(=S)N/N=C/c2ccccc2[N+](=O)[O-])c(=O)n(-c2ccccc2)n1C`, the inhibition is less than 20%.

For the compound `COc1ccccc1OCC(=O)N/N=C/c1ccc(-c2cccc([N+](=O)[O-])c2)o1`, the inhibition was 24.2%.

In the case of `O=C(N/N=C/c1ccc([N+](=O)[O-])o1)c1c[nH]c2ccccc12`, the inhibition is less than 20%.

`O=C(N/N=C/c1ccc(-c2ccc([N+](=O)[O-])cc2)o1)c1cc2ccccc2cc1O` had an inhibition of less than 20%.

`O=C(O)c1cccc(-c2ccc(/C=N/NC(=O)C3COc4ccccc4O3)o2)c1` (configuration not stated) came in with an inhibition of 33.7%.

In the case of `O=C(O)c1cccc(-c2ccc(/C=N/Nc3nc(N4CCCC4)nc(N4CCCC4)n3)o2)c1`, the inhibition was less than 20%.

As for `Cc1cc(-c2ccc(/C=N/NC(=O)C(NC(=O)Cc3ccco3)C(C)C)o2)cc([N+](=O)[O-])c1C` (configuration not stated), the inhibition is 62.8%.

Regarding `Cc1c(NC(=S)NC(=O)c2ccncc2)c(=O)n(-c2ccccc2)n1C`, the inhibition was less than 20%.

Compound `O=C(NCCCn1ccnc1)/C(=C\c1ccc(-c2cccc([N+](=O)[O-])c2)o1)NC(=O)c1ccccc1` showed an inhibition of 28.8%.

Consider `Cc1c(NC(=S)NC(=O)c2cncc(Br)c2)c(=O)n(-c2ccccc2)n1C`, for which the inhibition was less than 20%.

Take `NC(=S)N/N=C/c1ccc(-c2cccc3ccccc23)o1`: the inhibition stood at 73.2%.

Turning to `COc1cc([N+](=O)[O-])ccc1-c1ccc(/C=N/NC(=O)Cn2c3ccccc3c(=O)c3ccccc32)o1`, the inhibition was found to be 26%.

For the compound `O=C(CNC(=O)c1ccccc1F)N/N=C/c1ccc([N+](=O)[O-])o1`, the inhibition is less than 20%.

`COc1ccc(-c2ccc(/C=N/NC(=O)Cn3c(-c4nonc4N)nc4ccccc43)o2)c([N+](=O)[O-])c1` had an inhibition of less than 20%.

Compound `O=C(Cn1c2ccccc2c(=O)c2ccccc21)N/N=C/c1ccc(-c2cc([N+](=O)[O-])ccc2Cl)o1` had an inhibition of less than 20%.

Regarding `O=C1NN(c2ccc(F)cc2)C(=O)/C1=C\c1ccc(-c2cccc(C(=O)O)c2)o1`, the inhibition came out at 33.8%.

Regarding `O=C(O)c1cc(-c2ccc(/C=N/Nc3nc4nonc4nc3Nc3ccc(Br)cc3)o2)ccc1O`, the inhibition was 45.9%.

`Cc1c(NC(N)=S)c(=O)n(-c2ccccc2)n1C`: the inhibition was less than 20%.

The compound `Cc1c(-c2ccc(/C=N/NC(=O)Cn3c(-c4nonc4N)nc4ccccc43)o2)ccc([N+](=O)[O-])c1C` gave an inhibition of less than 20%.

As to `O=[N+]([O-])c1cccc(-c2ccc(/C=N/NC(=S)NC3CCS(=O)(=O)C3)o2)c1` (configuration not stated), the inhibition came to 30.2%.

`O=C(COCc1ccccc1Cl)N/N=C/c1ccc(-c2ccc([N+](=O)[O-])cc2)o1` yielded an inhibition of 23.3%.

As for `Cc1cc(-c2ccc(/C=N/NC(=O)Cn3c(-c4nonc4N)nc4ccccc43)o2)ccc1[N+](=O)[O-]`, the inhibition was 42.9%.

Regarding `Nc1nonc1-c1nc2ccccc2n1CC(=O)N/N=C/c1ccc(-c2ccccc2C(=O)O)o1`, the inhibition is 41.7%.

Take `Cc1c(NC(=S)NC(=O)CC(C)C)c(=O)n(-c2ccccc2)n1C`: the inhibition was less than 20%.

Turning to `CCOC(=O)N/N=C/c1ccc(-c2cccc(C(=O)O)c2)o1`, the inhibition was determined as 29.4%.

`NC(=S)N/N=C/c1ccc(-c2ccc3ccccc3c2)o1`: the inhibition was 54.1%.

With `Cc1c(NC(=S)NC(=O)c2cccc(Br)c2)c(=O)n(-c2ccccc2)n1C`, the inhibition is less than 20%.

For `COCc1c(Br)c(C)nc(OCC(=O)N/N=C/c2ccc(-c3cccc(C(=O)O)c3)o2)c1C#N`, the inhibition was determined as 32.9%.

With `Cc1c(NC(=S)NCc2ccco2)c(=O)n(-c2ccccc2)n1C`, the inhibition was less than 20%.

`Cc1c(NC(=S)NC(=O)c2ccc(F)cc2)c(=O)n(-c2ccccc2)n1C` displayed an inhibition of less than 20%.

`C=CCNC(=S)N/N=C/c1ccc(-c2ccccc2[N+](=O)[O-])o1` had an inhibition of 28.4%.

With `O=c1sn(-c2cccc3ccccc23)c(=O)n1Cc1ccccc1`, the inhibition turned out to be 98.6%.

Consider `O=C(CNc1ccc2ccccc2c1)N/N=C/c1ccc(-c2ccc([N+](=O)[O-])cc2)o1`, for which the inhibition was found to be 23%.

In turn, `CCNC(S)=Nc1c(C)n(C)n(-c2ccccc2)c1=O` registered an inhibition of less than 20%.

`Cc1c(NC(=S)NC(=O)c2ccccc2)c(=O)n(-c2ccccc2)n1C` gave an inhibition of less than 20%.

The compound `CCOC(=O)c1ccc(-c2ccc(/C=N/NC(=O)Cn3c4ccccc4c(=O)c4ccccc43)o2)cc1` showed an inhibition of less than 20%.

Compound `CC1=CC2=NC(=O)/C(=C\c3ccc(-c4cccc(C(=O)O)c4)o3)C(=N)N2O1` displayed an inhibition of less than 20%.

Consider `Nc1nonc1C(=O)N/N=C/c1ccc(-c2cccc([N+](=O)[O-])c2)o1`, for which the inhibition stood at 31.2%.

`CCOC(=O)c1ccc(NC(=S)Nc2c(C)n(C)n(-c3ccccc3)c2=O)cc1` registered an inhibition of less than 20%.

`NC(=O)N/N=C/c1ccc(-c2ccc([N+](=O)[O-])cc2)o1`: the inhibition is less than 20%.

In turn, `N#Cc1c(/N=C/c2ccc(-c3ccc(Cl)c(C(=O)O)c3)o2)sc2c1CCCC2` had an inhibition of less than 20%.

Turning to `Nc1nnnn1CC(=O)N/N=C/c1ccc(-c2ccccc2C(=O)O)o1`, the inhibition was found to be 34.5%.

For `O=C1NC(=S)N/C1=C/c1ccc(-c2ccccc2C(=O)O)o1`, the inhibition was less than 20%.

`COc1cccc(C(=O)NCC(=O)N/N=C/c2ccc([N+](=O)[O-])o2)c1`: the inhibition is less than 20%.

`O=C(O)c1cc(-c2ccc(/C=N/Nc3nc(Nc4ccccc4)nc(Nc4ccccc4)n3)o2)ccc1O` displayed an inhibition of 34.6%.

In the case of `O=C(O)c1cccc(-c2ccc(/C=N/NC(=S)Nc3ccc(Cl)cc3)o2)c1`, the inhibition is 43.8%.

In turn, `NC(=S)N/N=C/c1ccc(-c2ccc(Cl)c(Cl)c2)o1` displayed an inhibition of 49.8%.

Regarding `O=C(Cn1c2ccccc2c(=O)c2ccccc21)N/N=C/c1ccc(-c2ccc(O)c(C(=O)O)c2)o1`, the inhibition turned out to be 54.5%.

For the origin of these results see ChEMBL document CHEMBL5137045, “Discovery of 2-(furan-2-ylmethylene)hydrazine-1-carbothioamide derivatives as novel inhibitors of SARS-CoV-2 main protease” (Eur J Med Chem, 2022).
